Test results from ChEMBL document CHEMBL5653630, “Activation of the p53-MDM4 regulatory axis defines the anti-tumour response to PRMT5 inhibition through its role in regulating cellular splicing” (Sci Rep, 2018).
Blank lines part the entries; values can stand above or below the compound they belong to. Active and inactive are the calls of the source. The calls are words filed in the database; no cut-off is given here.

Columns and labels:
MCF7 = assay: Induction of cell cycle arrest in human MCF7 cells assessed as increase in sub-2N cell population measured upto 5000 nM measured for 7 to 10 days by propidium iodide staining based flow cytometric analysis; assay type: functional; settings: time 7-10 day
JVM-2 = assay: Induction of apoptosis in human JVM-2 cells assessed as dead cells incubated for 6 days by annexin-V/FITC propidium iodide staining based flow cytometry analysis; assay type: functional, cell-based; settings: dose <= 5000.0 nM, time 6.0 day
Z-138 = assay: Induction of apoptosis in human Z138 cells assessed as early apoptotic cells incubated for 6 days by annexin-V/FITC propidium iodide staining based flow cytometry analysis; assay type: functional, cell-based; settings: dose 200.0 nM, time 6.0 day
MCL = assay: Induction of cell cycle arrest in human MCL cells assessed as increase in 2n cell population measured upto 5000 nM measured for 3 days by propidium iodide staining based flow cytometric analysis; assay type: functional; settings: time 3.0 day
Maver1 = assay: Induction of apoptosis in human MAVER-1 cells assessed as early apoptotic cells incubated for 6 days by annexin-V/FITC propidium iodide staining based flow cytometry analysis; assay type: functional, cell-based; settings: dose <= 5000.0 nM, time 6.0 day
[1] = target: Protein arginine N-methyltransferase 5 (Homo sapiens) (UniProt O14744); assay: Inhibition of PRMT5 in human Z138 cells expressing full length MDM4 assessed as induction of p21 at 1 uM incubated for 4 days by Western blot analysis; assay type: cell-based; settings: time 4.0 day
D283 Med = assay: Antiproliferative activity against human D283 Med cells assessed as cell growth inhibition incubated for 10 days; assay type: functional; settings: 240 h, time 10 day
Procedure, shortened: (§1)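 Outsourced panel run in 384-well plates. Cells were grown in RPMI-1640/10% FBS or a special medium at 37°C, 5% CO2. Compound was added 24 h after seeding as a 10-point, 3.16-fold series in 0.1% DMSO. Medium was refreshed and cells re-dosed at 168 h, with a time-zero plate kept. At 240 h cells were fixed, nuclei stained and imaged. gIC50 is growth midway between untreated and time zero, from a 4-parameter fit.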

SW1463 = assay: Antiproliferative activity against human SW1463 cells assessed as cell growth inhibition incubated for 10 days; assay type: functional; settings: SW1463, 240 h, time 10 day
Malme-3M = assay: Antiproliferative activity against human Malme-3M cells assessed as cell growth inhibition incubated for 10 days; assay type: functional; settings: 240 h, time 10 day
HLE = assay: Antiproliferative activity against human HLE cells assessed as cell growth inhibition incubated for 10 days; assay type: functional; settings: 240 h, time 10 day; procedure, shortened: as §1
SW948 = assay: Antiproliferative activity against human SW948 cells assessed as cell growth inhibition incubated for 10 days; assay type: functional; settings: SW948, 240 h, time 10 day
DMS-114 = assay: Antiproliferative activity against human DMS-114 cells assessed as cell growth inhibition incubated for 10 days; assay type: functional; settings: DMS-114, 240 h, time 10 day; procedure, shortened: as §1
OE33 = assay: Antiproliferative activity against human OE33 cells assessed as cell growth inhibition incubated for 10 days; assay type: functional; settings: OE33, 240 h, time 10 day
JAR = assay: Antiproliferative activity against human JAR cells assessed as cell growth inhibition incubated for 10 days; assay type: functional; settings: 240 h, time 10 day
Procedure, shortened: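 Eurofins-panel 10-day assay in 384-well plates. Cells grown in RPMI-1640 with 10% FBS, 2 mM L-alanyl-L-glutamine and 1mM Na pyruvate, or a special medium, at 37°C in 5% CO₂. Compound added 24 h after seeding, 10-point 3.16-fold series in 0.1% DMSO. Medium replaced and compound re-dosed at 168 h. Nuclei fixed and stained after 240 h, then imaged to give a relative cell count. gIC50 is the concentration giving growth midway between untreated and time-zero counts, from a 4-parameter fit.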

[2] = Antiproliferative activity against human SW579 cells assessed as cell growth inhibition incubated for 10 days; assay type: functional; settings: SW579, 240 h, time 10 day
HEC-1-A = assay: Antiproliferative activity against human HEC-1-A cells assessed as cell growth inhibition incubated for 10 days; assay type: functional; settings: 240 h, time 10 day; procedure, shortened: as §1
Hs 695T = assay: Antiproliferative activity against human Hs 695T cells assessed as cell growth inhibition incubated for 10 days; assay type: functional; settings: 240 h, time 10 day
Procedure, shortened: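 Eurofins panel, 384-well. Cells kept in RPMI-1640 with 10% FBS, 2 mM L-alanyl-L-glutamine and 1 mM Na pyruvate, or in a special medium, at 37°C under 5% CO2. Compound added 24 h after seeding as 10 concentrations in 3.16-fold steps, 0.1% DMSO final. Medium replaced and compound re-dosed at 168 h. After 240 h, cells fixed and nuclei stained for imaging. gIC50 = growth midway between untreated cells and time-zero count.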

SK-N-FI = assay: Antiproliferative activity against human SK-N-FI cells assessed as cell growth inhibition incubated for 10 days; assay type: functional; settings: 240 h, time 10 day
CAPAN-1 = assay: Antiproliferative activity against human CAPAN-1 cells assessed as cell growth inhibition incubated for 10 days; assay type: functional; settings: CAPAN-1, 240 h, time 10 day
Procedure, shortened: (§2)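 Cells kept in RPMI-1640 with 10% FBS, 2 mM L-alanyl-L-glutamine and 1 mM Na pyruvate (or a special medium) at 37°C, 5% CO2. Compound added 24 h after seeding, 10 concentrations in 3.16-fold dilution, 0.1% DMSO final. Medium replaced and cells re-dosed at 168 h; 240 h incubation. Nuclei fixed, dye-stained and imaged. gIC50 = growth midway between untreated and time-zero cell counts, from a 4-parameter fit.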

SW480 = assay: Antiproliferative activity against human SW480 cells assessed as cell growth inhibition incubated for 10 days; assay type: functional; settings: SW480, 240 h, time 10 day
SK-UT-1 = assay: Antiproliferative activity against human SK-UT-1 cells assessed as cell growth inhibition incubated for 10 days; assay type: functional; settings: SK-UT-1, 240 h, time 10 day
ES-2 = assay: Antiproliferative activity against human ES2 cells assessed as cell growth inhibition incubated for 10 days; assay type: functional; settings: ES-2, 240 h, time 10 day; procedure, shortened: as §1
SK-LMS-1 = assay: Antiproliferative activity against human SK-LMS-1 cells assessed as cell growth inhibition incubated for 10 days; assay type: functional; settings: SK-LMS-1, 240 h, time 10 day
SW-620 = assay: Antiproliferative activity against human SW620 cells assessed as cell growth inhibition incubated for 10 days; assay type: functional; settings: SW-620, 240 h, time 10 day
[3] = Antiproliferative activity against human CML-T1 cells assessed as cell growth inhibition incubated for 10 days; assay type: functional; settings: CML-T1, 240 h, time 10 day; procedure, shortened: as §2
BHT-101 = assay: Antiproliferative activity against human BHT-101 cells assessed as cell growth inhibition incubated for 10 days; assay type: functional; settings: BHT-101, 240 h, time 10 day; procedure, shortened: as §2
DB = assay: Antiproliferative activity against human DB cells assessed as cell growth inhibition incubated for 10 days; assay type: functional; settings: 240 h, time 10 day; procedure, shortened: as §1
A549 = assay: Antiproliferative activity against human A549 cells assessed as cell growth inhibition incubated for 10 days; assay type: functional; settings: A549, 240 h, time 10 day; procedure, shortened: as §2
[4] = target: Protein arginine N-methyltransferase 5 (Homo sapiens) (UniProt O14744); assay: Inhibition of PRMT5 in human Z138 cells assessed as full length MDM4 splicing at 200 to 1000 nM incubated for 3 days by RT-PCR analysis; assay type: cell-based; settings: dose 200-1000 nM, time 3.0 day
U-87 MG = assay: Antiproliferative activity against human U-87 MG cells assessed as cell growth inhibition incubated for 10 days; assay type: functional, U-87MG ATCC; settings: 240 h, time 10 day
[5] = target: Protein arginine N-methyltransferase 5 (Homo sapiens) (UniProt O14744); assay: Inhibition of PRMT5 in human Z138 cells assessed as effect on snRNP B1 level by measuring fold change by LC-MS/MS analysis relative to control; assay type: cell-based

Chain of Protein arginine N-methyltransferase 5 (Homo sapiens) (O14744 whole entry): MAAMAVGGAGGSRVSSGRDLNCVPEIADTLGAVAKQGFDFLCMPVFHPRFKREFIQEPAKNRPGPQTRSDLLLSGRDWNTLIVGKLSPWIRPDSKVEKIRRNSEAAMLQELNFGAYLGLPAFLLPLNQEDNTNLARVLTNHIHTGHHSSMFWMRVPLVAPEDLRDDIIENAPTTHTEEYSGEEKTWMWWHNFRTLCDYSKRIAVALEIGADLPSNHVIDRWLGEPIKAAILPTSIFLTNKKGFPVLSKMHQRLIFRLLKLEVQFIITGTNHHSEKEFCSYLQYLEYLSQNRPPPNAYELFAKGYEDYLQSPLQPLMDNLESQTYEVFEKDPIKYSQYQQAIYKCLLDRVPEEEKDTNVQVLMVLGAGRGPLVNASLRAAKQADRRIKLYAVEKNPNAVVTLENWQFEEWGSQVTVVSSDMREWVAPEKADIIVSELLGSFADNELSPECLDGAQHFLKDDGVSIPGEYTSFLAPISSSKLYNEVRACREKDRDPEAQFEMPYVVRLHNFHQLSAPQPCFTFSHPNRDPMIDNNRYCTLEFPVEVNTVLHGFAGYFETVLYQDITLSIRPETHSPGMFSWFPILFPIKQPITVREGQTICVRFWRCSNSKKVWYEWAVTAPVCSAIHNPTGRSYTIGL

Compound: CC(=O)N1CCC(Nc2cc(C(=O)NC[C@H](O)CN3CCc4ccccc4C3)ncn2)CC1 [PEMRAMETOSTAT]
Activity (MCF7): Active
Activity (JVM-2): Dose-Dependent Effect
Activity (Z-138): Dose-Dependent Effect
Activity (MCL): Active
Activity (Maver1): Dose-Dependent Effect

inhibition [1]: inactive
GI50 (SW1463): 0.77 µM
GI50 (SW948): 0.12 µM
GI50 (SK-N-FI): 0.308 µM
GI50 (SW480): 0.413 µM
GI50 (SK-UT-1): 0.0421 µM
GI50 (SK-LMS-1): 0.113 µM
GI50 (SW-620): 5.64 µM
GI50 (A549): 0.0809 µM
inhibition [4]: Active
GI50 (U-87 MG): 0.0676 µM
fold change (FC) [5]: -16.8
Compound: O=C(NC[C@H](O)CN1CCc2ccccc2C1)c1ccnc(NC2CCC2)c1
GI50 (D283 Med): 0.0235 µM
GI50 (Malme-3M): 0.265 µM
GI50 (HLE): 0.174 µM
GI50 (DMS-114): 1.01 µM
GI50 (OE33): 0.231 µM
GI50 (JAR): 0.485 µM
GI50 [2]: 0.0833 µM
GI50 (HEC-1-A): 2.44 µM
GI50 (Hs 695T): 0.602 µM
GI50 (CAPAN-1): 0.37 µM
GI50 (ES-2): 0.106 µM
GI50 [3]: 0.0161 µM
GI50 (BHT-101): 0.214 µM
GI50 (DB): 0.00251 µM
